For assay [1], the target named is T1, B2 bradykinin receptor (Cavia porcellus, UniProt O70526).
T1 sequence (O70526 whole entry): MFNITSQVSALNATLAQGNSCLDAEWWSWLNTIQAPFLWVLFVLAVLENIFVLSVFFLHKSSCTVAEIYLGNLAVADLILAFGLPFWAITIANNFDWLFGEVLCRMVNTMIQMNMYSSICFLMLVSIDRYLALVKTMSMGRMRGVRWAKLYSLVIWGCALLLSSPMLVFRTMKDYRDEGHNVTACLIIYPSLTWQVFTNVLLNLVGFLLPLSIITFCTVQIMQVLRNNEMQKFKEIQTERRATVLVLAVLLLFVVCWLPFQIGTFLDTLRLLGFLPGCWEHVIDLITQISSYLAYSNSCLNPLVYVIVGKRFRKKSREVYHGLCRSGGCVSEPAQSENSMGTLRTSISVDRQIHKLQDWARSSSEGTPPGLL
Description: Inhibition of the specific binding of [3H]BK to Bradykinin receptor B2 in guinea pig ileum membrane preparations. It is filed as cell membranes. In short, it runs like this:
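Male Hartley guinea pig ileum membranes (100000g pellet) at 0.2 mg protein/mL in pH 6.8 TES buffer with phenanthroline, bacitracin, DTT, captopril, BSA. Incubated with 0.06 nM [3H]BK plus varying compound concentrations, 60 min, room temperature. Filtration harvest, scintillation counting. Nonspecific binding defined with 1 µM unlabeled BK. IC50 as mean of at least three determinations.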

In assay [2] the target is T2, B2 bradykinin receptor (Homo sapiens, UniProt P30411).
T2 sequence (P30411 whole entry): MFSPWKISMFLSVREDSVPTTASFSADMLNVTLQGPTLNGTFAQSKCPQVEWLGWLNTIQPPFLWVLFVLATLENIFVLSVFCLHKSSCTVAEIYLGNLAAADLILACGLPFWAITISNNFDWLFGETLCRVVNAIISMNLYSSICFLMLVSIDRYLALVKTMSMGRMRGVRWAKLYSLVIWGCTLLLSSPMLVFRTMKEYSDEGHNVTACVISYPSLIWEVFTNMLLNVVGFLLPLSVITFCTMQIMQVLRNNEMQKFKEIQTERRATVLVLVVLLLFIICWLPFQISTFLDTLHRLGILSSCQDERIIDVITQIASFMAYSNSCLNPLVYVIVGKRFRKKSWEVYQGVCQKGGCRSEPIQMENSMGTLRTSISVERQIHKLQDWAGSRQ
The assay can be described thus: Inhibition of the specific binding of [3H]BK to human recombinant Bradykinin receptor B2 expressed in CHO cells. It is filed as cell-based. In short, it runs like this: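 Intact CHO (dhfr-) cells stably expressing human B2, seeded at 3.0 × 10^4 cells/well and cultured 1 day. Incubated with 1.0 nM [3H]BK and compound, 2 h at 4 °C, in HEPES/N-methyl-D-glucamine buffer pH 7.2 with bacitracin, enalaprilat, BSA. Cells solubilized in SDS/NaOH for scintillation counting. Nonspecific binding defined with 1 µM BK. Run three times.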

The test system of another assay is Cavia porcellus. The assay can be described thus: Antagonistic activity in inhibiting BK-induced bronchoconstriction in guinea pigs by oral administration at 1 mg/kg dose. It is filed as functional. In short, it runs like this: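 Male Hartley guinea pigs (470-750 g), fasted overnight, anesthetized with pentobarbital 30 mg/kg ip, ventilated 10 mL/kg at 60 breaths/min; alcuronium 0.5 mg/kg iv, propranolol 10 mg/kg sc. BK 5 µg/kg iv; peak rise in insufflation pressure (modified Konzett–Rössler). Compound in 0.5% methylcellulose given via esophageal cannula; BK repeated 30 min later. % inhibition vs vehicle group; n = 3-4/dose.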

One may read the IC50 as the point on the concentration scale where inhibition reaches its midpoint. With `CNC(=O)c1ccc(/C=C/C(=O)NCc2sccc2-c2ccc(C)c(COc3cccc4ccc(C)nc34)c2C)cc1`, the IC50 on B2 bradykinin receptor [1] is 2.8 nM; at B2 bradykinin receptor [2], 5.8 nM.
For the compound `CNC(=O)c1ccc(/C=C/C(=O)Nc2cccc(-c3ccc(C)c(COc4cccc5ccc(C)nc45)c3C)c2)cc1`, the figures for the IC50 at B2 bradykinin receptor [1] and on B2 bradykinin receptor [2] were 94 nM and greater than 10000 nM, respectively.
Take `CNC(=O)c1ccc(/C=C/C(=O)NCc2ccccc2-c2ccc(C)c(COc3cccc4ccc(C)nc34)c2C)cc1`: the IC50 at B2 bradykinin receptor [2] was found to be 2.6 nM.
With `CNC(=O)c1ccc(/C=C/C(=O)NCC(=O)N(C)c2ccc(Cl)c(COc3cccc4ccc(C)nc34)c2)cc1`, the IC50 is 5.1 nM at B2 bradykinin receptor [1] and 110 nM on B2 bradykinin receptor [2].
As for `CNC(=O)c1ccc(/C=C/C(=O)NCC=Cc2ccc(Cl)c(COc3cccc4ccc(C)nc34)c2Cl)cc1`, the IC50 is 220 nM at B2 bradykinin receptor [1] and 710 nM at B2 bradykinin receptor [2].
On to `CC(=O)Nc1ccc(/C=C/C(=O)NCC(=O)Nc2ccc(Cl)c(COc3cccc4ccc(C)nc34)c2Cl)cn1`, for which the IC50 at B2 bradykinin receptor [1] was determined as 280 nM; at B2 bradykinin receptor [2] it was 4200 nM.
The like results for `CNC(=O)c1ccc(/C=C/C(=O)NC/C=C\c2ccc(Cl)c(COc3cccc4ccc(C)nc34)c2Cl)cc1` were, in that order, 17 nM and 14 nM.
With `CNC(=O)c1ccc(/C=C/C(=O)NCC(=O)N(C)c2cccc(COc3cccc4ccc(C)nc34)c2C)cc1`, the IC50 at B2 bradykinin receptor [1] was determined as 17 nM; at B2 bradykinin receptor [2] it was 150 nM.
As to `CNC(=O)c1ccc(/C=C/C(=O)NCC(=O)N(C)c2ccc(OC)c(COc3cccc4ccc(C)nc34)c2OC)cc1`, the results for the IC50 on B2 bradykinin receptor [1] and at B2 bradykinin receptor [2] were 17 nM and 210 nM, respectively.
The inhibition in vivo is the percentage by which the read-out fell short of the control. A low value points to little suppression. As for `Cc1ccc2cccc(OCc3c(Cl)ccc(N(C)C(=O)CNC(=O)/C=C/c4ccc(/C=C/c5ccncc5)nc4)c3Cl)c2n1`, the IC50 at B2 bradykinin receptor [1] stood at 0.76 nM; at B2 bradykinin receptor [2], 0.51 nM. The compound also gave an inhibition in vivo at 1 mg/kg in the assay with Cavia porcellus of 87.3%.
For the compound `Cc1ccc2cccc(OCc3c(Cl)ccc(N(C)C(=O)CNC(=O)/C=C/c4ccc(N5CCCC5=O)cc4)c3Cl)c2n1`, the IC50 stood at 0.55 nM on B2 bradykinin receptor [1] and 3.2 nM on B2 bradykinin receptor [2]. The same compound returned an inhibition in vivo at 1 mg/kg with Cavia porcellus of 85.3%.
Turning to `Cc1ccc2cccc(OCc3c(Cl)ccc(-n4cccc4CNC(=O)/C=C/c4ccc(N5CCCC5=O)cc4)c3Cl)c2n1`, the IC50 worked out at 0.58 nM at B2 bradykinin receptor [1] and 0.41 nM at B2 bradykinin receptor [2]. Moreover, in the assay with Cavia porcellus, the inhibition in vivo at 1 mg/kg was determined as 36%.
The corresponding values for `CNC(=O)c1ccc(/C=C/C(=O)NCc2cccn2-c2ccc(Cl)c(COc3cccc4ccc(C)nc34)c2Cl)cc1` are 0.64 nM, 0.26 nM and 67.9%.
With `CC(=O)Nc1ccc(/C=C/C(=O)NCc2cccn2-c2ccc(Cl)c(COc3cccc4ccc(C)nc34)c2Cl)cn1`, the IC50 on B2 bradykinin receptor [1] came to 0.56 nM; at B2 bradykinin receptor [2], 0.37 nM. In the assay with Cavia porcellus, 1 mg/kg produced 82.1% inhibition in vivo.

For the origin of these results see ChEMBL document CHEMBL1131177, “A novel class of orally active non-peptide bradykinin B2 receptor antagonists. 4. Discovery of novel frameworks mimicking the active conformation” (J Med Chem, 1998).
